Screening data: PubChem BioAssay, several laboratories
tolC growth inh – growth inhibitors of E. coli BW25113 tolC mutant; OD615; growth inhibition, % at 10 µM (by protocol); 2.2% of 65,000 active;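 active = growth inhibition at or above a cutoff equal to the mean over every tested compound plus 3 SD, cut at about 60% in these data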;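 note: growth measured after 20 h incubation at 37 °C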
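Doses: one dose of 10 µM final / Material: E. coli BW25113 ΔtolC::kan, tolC deletion mutant strain / Buffer or medium: LB with kanamycin 50 µg/mL / Evaluation: percent growth inhibition / Detection: optical density read at 615 nm / Incubation: 37 °C, 20 h exposure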
M1 antag – antagonists of rat M1 muscarinic receptor; CHO-M1 cells, Fluo-4 calcium, ACh EC80 antagonist mode; stronger effect = lower value; 3.4% of 64,000 active; B-score at 10 µM; AID 628;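 active = calcium fluorescence response, raw or row-and-column corrected B-score, differing from the plate sample mean either way at a set confidence level, mostly lower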
M1 ag – M1 muscarinic receptor agonism; CHO-M1 cells, Fluo-4 calcium fluorescence, agonist mode; stronger effect = higher value; B-score at 10 µM; 3% of 64,000 active;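 active = fluorescence rise, raw or as B-score row- and column-corrected plate score, outside the 99.7% band of its plate's samples, either direction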
Hsp90 inh – displaces geldanamycin probe from tumor Hsp90; 0.35% of 64,000 active; P07900; inhibition, % at 30 µM; NCI-N417 lysate Hsp90, Cy3B-geldanamycin FP displacement; AID 429;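 active = inhibition above 50%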
Ecoli WT expand – growth inhibitors of E. coli BW25113 wild type; OD600 absorbance; growth inhibition, % at 100 µM; 0.15% of 98,000 active;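 active = growth inhibition above about 50% at one test dose, limit read from the data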;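 note: growth measured after 20 h incubation at 37 °C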
BAP1 inh – human BAP1 deubiquitinase inhibition; recombinant BAP1, Ub-AMC hydrolysis fluorescence kinetic; stronger effect = lower value; calls only at 20 µM; 0.48% of 72,000 active; Q92560;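 active = activity remaining at or below 50% of control, provided the compound also passes the data quality filters; inactive = the rest, including low values that fail the filters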
Target sequence (Q92560 whole entry, looked up): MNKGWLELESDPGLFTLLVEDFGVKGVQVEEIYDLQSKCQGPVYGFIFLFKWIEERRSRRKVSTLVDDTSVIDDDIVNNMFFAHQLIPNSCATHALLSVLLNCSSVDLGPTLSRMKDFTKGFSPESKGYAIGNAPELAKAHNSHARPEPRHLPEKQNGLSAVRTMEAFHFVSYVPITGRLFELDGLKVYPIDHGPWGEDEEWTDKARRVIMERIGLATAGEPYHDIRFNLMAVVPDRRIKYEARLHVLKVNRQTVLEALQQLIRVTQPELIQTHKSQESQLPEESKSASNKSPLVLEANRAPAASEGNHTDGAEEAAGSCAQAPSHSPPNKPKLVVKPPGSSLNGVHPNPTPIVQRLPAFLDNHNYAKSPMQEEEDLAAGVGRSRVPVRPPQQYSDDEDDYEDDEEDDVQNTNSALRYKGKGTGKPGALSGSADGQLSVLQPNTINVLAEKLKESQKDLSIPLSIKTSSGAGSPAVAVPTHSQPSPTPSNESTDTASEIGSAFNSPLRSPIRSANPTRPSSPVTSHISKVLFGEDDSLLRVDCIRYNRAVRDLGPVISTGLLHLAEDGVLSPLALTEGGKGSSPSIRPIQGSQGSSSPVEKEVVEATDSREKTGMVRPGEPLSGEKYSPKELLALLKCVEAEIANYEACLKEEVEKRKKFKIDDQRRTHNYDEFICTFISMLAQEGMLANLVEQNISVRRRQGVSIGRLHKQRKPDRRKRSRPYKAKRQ
M1 antag confirm – confirmation of rat M1 muscarinic receptor antagonists; shares compounds with M1 antag; calcium response (max-min fluorescence) at 10 µM; 43% of 1,700 active; CHO-M1 cells, Fluo-4 calcium, ACh EC80 antagonism; stronger effect = lower value;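 active = calcium response below the same-plate mean of wells given acetylcholine alone at its 80%-effect dose, minus 3 SD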
mGluR4 antag – selectivity test for M1 antagonists: human mGluR4 receptor | shares compounds with M1 antag | CHO-mGluR4 calcium flux, Fluo-4 fluorescence, glutamate EC80; stronger effect = lower value | fluorescence response (max-min) at 10 µM | 0.9% of 1,700 active;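 active = fluorescence response below the plate's average for near-maximal glutamate wells, less 3 SD of those wells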;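 note: raw unnormalized fluorescence span taken in the window right after glutamate addition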
A number is an active result; - = inactive; . = no result shown. Only some compounds are listed: those with a hit (about 5.1% of all), similar ones and a draw of the others.

SMILES	tolC growth inh	M1 antag	M1 ag	Hsp90 inh	Ecoli WT expand	BAP1 inh	M1 antag confirm	mGluR4 antag
CC(N)C(=O)N1CCOCCOCCN(C(=O)C(C)N)CCOCCOCC1 (stereo not given)	.	.	.	.	.	-	.	.
CCC(NC(=O)Nc1nccs1)(C(F)(F)F)C(F)(F)F	-	-	-	-	-	-	.	.
COC(=O)c1sccc1NC(=O)c1cc(-c2ccc(OC)c(OC)c2)nc2ccccc12	.	.	.	.	.	-	.	.
COCCCNC(=O)CS(=O)(=O)Cc1nc(-c2ccccc2C)oc1C	-	-3	-	-	-	-	-	-
CCCCC(=NCCO)C1=C(O)C(C(=O)OC)C(C)(C)CC1=O (stereo not given)	-	-3.5	-	-	-	-	-	-
Cc1ccccc1NC1=NS(=O)(=O)c2cc([N+](=O)[O-])ccc21	.	.	.	.	.	-	.	.
CCOC(=O)c1ccc(N=c2oc3ccccc3cc2C(=O)Nc2cccc(C(F)(F)F)c2)cc1	.	.	.	.	.	-	.	.
CCOc1ccc(CN2CCNC(=O)C2CC(=O)OC)cc1 (stereo not given)	-	-2.9	-	-	-	-	-	-
O=C(CSc1nnc(-c2ccc(Cl)cc2)n1Cc1ccco1)Nc1ccc2c(c1)OCCO2	-	-	-	-	.	-	.	.
COc1cccc(CNc2nc3ccccc3n2CCN2CCCCC2)c1	-	-4.3	-	-	-	-	-	-
CN1CCN(c2oc(-c3ccco3)nc2S(=O)(=O)c2ccccc2)CC1	-	-	-	-	-	-	.	.
CC1CN(S(=O)(=O)c2cccc(-c3cn4ccccc4n3)c2)CC(C)O1 (stereo not given)	-	-	-	-	-	-	.	.
O=C1C(=O)N(Cc2ccc(CN3C(=O)C(=O)c4ccccc43)cc2)c2ccccc21	.	.	.	.	.	-	.	.
Cc1onc(-c2c(Cl)cccc2Cl)c1C(=O)N1CCc2ccccc21	-	-8.3	-	-	-	-	120	-
Cc1cccc(NC(=O)c2ccccn2)c1C	-	-1.9	-	-	-	-	-	-
CCCCNc1ccc2cccc(O)c2n1	.	.	.	.	.	-	.	.
CCN1CCCC1CNC(=O)CSCc1nc(-c2ccccc2C)oc1C (stereo not given)	-	-3.7	-	-	-	-	308	-
COc1ccc(C(=O)Nc2ccc(Br)cn2)cc1	.	.	.	.	.	-	.	.
Cc1cc(Br)c(S(=O)(=O)n2nnc3ccccc32)cc1C	-	-12	-	-	-	-	-	-
Cc1ccc(/C=[N+](/[O-])C2SC(=S)N(C)C2(C)C)cc1 (stereo not given)	.	.	.	.	-	.	.	.
CCOCCCn1c(=N)c(C(=O)NCc2ccc3c(c2)OCO3)cc2c(=O)n3cccc(C)c3nc21	-	-10	-	-	-	.	91	-
CCOC(=O)C1=C(C)NC(=O)NC1c1ccc(N(CC)CC)cc1 (stereo not given)	-	-3.1	-	-	-	-	391	-
CSc1ccc(S(=O)(=O)N2CCN(Cc3ccc4c(c3)OCO4)CC2)cc1	-	-2.1	-	-	-	-	-	-
O=C(Cc1ccccc1)OCC(=O)c1ccc([N+](=O)[O-])cc1	.	.	.	.	.	-	.	.
Nc1cc(N)cc(-c2nc3ccccc3o2)c1	-	-	-	-	.	-	.	.
SMILES	tolC growth inh	M1 antag	M1 ag	Hsp90 inh	Ecoli WT expand	BAP1 inh	M1 antag confirm	mGluR4 antag
N#CCCCSc1nnnn1-c1ccccc1	.	.	.	.	.	-	.	.
COc1cc(C=Nc2c(C)n(C)n(-c3ccccc3)c2=O)cc(OC)c1OC	.	.	.	.	.	-	.	.
CCn1c(C(=O)N2CCc3ccccc3C2)cc2oc3ccccc3c21	.	.	.	.	-	.	.	.
Cc1ccc(N2C(=O)CSC23C(=O)Nc2ccccc23)cc1 (stereo not given)	-	-3.2	-	-	-	-	-	-
COc1ccc(CCNc2cc(N3CCN(S(C)(=O)=O)CC3)ccc2[N+](=O)[O-])cc1OC	.	.	.	.	.	-	.	.
Cc1ccc(S(=O)(=O)NC2=NCN(C3CCN(Cc4ccccc4)CC3)CN2)cc1	-	-3.2	-	-	-	-	-	-
CN(C)C(CNc1nnnn1-c1ccccc1)c1ccco1 (stereo not given)	-	-0.79	-	-	-	-	-	-
OC(COCc1ccc(Cl)cc1)CN1CCN(CC(O)COCc2ccc(Cl)cc2)CC1 (stereo not given)	-	-1.9	-	-	-	-	444	-
Cc1cc(C)c(S(=O)(=O)Nc2c(C)n(C)n(-c3ccccc3)c2=O)c(C)c1	.	.	.	.	.	-	.	.
CC(C)C12CN3CC(C(C)C)(CN(C1)C31C(=O)Nc3ccccc31)C2=O (stereo not given)	-	-	-	-	-	-	.	.
O=C(Nc1cc(C(F)(F)F)ccc1Cl)c1ccc(F)cc1	.	.	.	.	.	-	.	.
COc1ccc(N=C2C(=O)Nc3ccccc32)cc1	-	-4.4	-	-	-	-	-	-
Cc1cc(N2CCN(c3nc(N4CCOCC4)nc4ccccc34)CC2)c2ccccc2n1	-	-7.1	-	-	.	-	24	-
O=C(NCCN1CCOCC1)c1cc2sccc2n1Cc1ccc(Cl)cc1	-	-4.5	-	-	-	-	349	-
CCC1(C)Cc2ccccc2-c2nc3n(c(=O)c21)CCCCC3 (stereo not given)	100	-4	-	.	-	.	420	-
O=C(Oc1ccc(F)cc1)c1cccc(C(=O)Oc2ccc(F)cc2)n1	.	.	.	.	.	-	.	.
Cn1c(-c2ccc(F)cc2)cnc1NCc1ccc(F)cc1	.	.	.	.	-	.	.	.
CCCCc1cc(=O)oc2c(CN3CCCC3)c(O)ccc12	-	-2.3	-	-	-	.	-	-
CC1CCc2cc(F)ccc2N1C(=O)CSc1nnc(-c2cccs2)n1C (stereo not given)	-	-6.1	-	-	-	-	-	-
O=S(=O)(c1cccc(-c2nnc(SCc3ccc(Cl)cc3)o2)c1)N1CCCCC1	-	-	-	-	-	.	.	.
CCOC(=O)CN1C(=O)C(CC)Oc2ccc(Cl)cc21 (stereo not given)	-	-3.6	-	-	-	-	-	-
CCCC(CCC)C(=O)OC1C[C@H]2CC[C@@H](C1)[N+]2(C)C (stereo not given in full)	-	-15	-	-	.	-	30	-
CCOc1ccc(NC(=O)C2CC(=O)N(c3cc(C)cc(C)c3)C2)cc1 (stereo not given)	-	-2.8	-	-	-	-	-	-
CCCCCCC1C(C#N)=C(N)OC2=C1C(=O)CCC2 (stereo not given)	-	-2.3	-	-	-	-	434	-
COC(=O)c1[nH]c2ccc(F)cc2c1NC(=O)CCN1CCN(Cc2ccc3c(c2)OCO3)CC1	-	-7.6	-	-	-	-	125	-
CCOC(=O)c1[nH]c(C)c(C(=O)Nc2cc(OC)ccc2OC)c1C	-	-	-	-	-	-	.	.
CCOc1ccccc1NC1c2ccccc2C(=O)N1Cc1ccco1 (stereo not given)	-	-0.86	-	-	-	-	-	-
CCn1c(=N)n(CC(=O)c2ccco2)c2ccccc21	-	-4	-	-	-	-	-	-
COC(=O)c1[nH]c2ccc(Cl)cc2c1NC(=O)CCN1CCN(C2CCCCC2)CC1	-	-9.6	-	-	-	-	51	-
Cc1ccc(C)c(NC(=O)c2ccccn2)c1	-	-	-	-	-	-	.	.
